This is an account of results in ChEMBL document CHEMBL5154824, “Design and synthesis of multifunctional microtubule targeting agents endowed with dual pro-apoptotic and anti-autophagic efficacy” (Eur J Med Chem, 2022).

Calls of active or inactive are those of the source. The calls are words filed in the database; no cut-off is given here.

Series [1] relates to SCC-4. As to the kind of experiment: Cytotoxicity against human SCC-4 cells assessed as reduction in cell viability measured after 48 hrs by alamar blue viability assay. Conditions: SCC-4, 48 h. The class given is functional, cell-based. In a few lines:
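Oral squamous carcinoma cells were exposed for 48 h to at least 8 increasing concentrations. Viability was read by AlamarBlue. IC50 is the concentration that halves viability, taken as the mean ± SD of at least three independent experiments.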

Series [2] relates to KYSE-520 cell line. As to the kind of experiment: Cytotoxicity against human KYSE520 cells assessed as inhibition of cell growth measured after 48 hrs by alamar blue viability assay. Particulars: KYSE-520, 48 h. The class given is functional, cell-based. In short, it runs like this: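 KYSE-520 oesophageal cells were exposed to at least 8 increasing concentrations for 48 h or 72 h. Viability was read out to give IC50, as the mean ± SD of at least three independent experiments.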
Background: Resazurin is reduced to fluorescent resorufin, in cell work by metabolically active cells.

For series [3], the system named is HeLa. As to the kind of experiment: Induction of autophagy in human HeLa cells assessed as increase in number of autophagosomes formation at 1 uM measured after 3 hrs by immunofluorescence based laser scanning confocal microscopic analysis. The class given is functional, cell-based. In a few lines: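 HeLa cells in growth medium were treated at 1 or 10 μM, with BafA1 300 nM as reference, for 3 h. Cells were fixed in ice-cold methanol, immunostained for LC3 (autophagosomes) and LAMP1, and imaged by laser scanning confocal microscopy.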

Series [4] has as its system NIH3T3. As to the kind of experiment: Cytotoxicity against mouse NIH3T3 cells assessed as inhibition of cell growth measured after 24 hrs by neutral red uptake assay. Conditions: NIH3T3, 24 h. The class given is functional, cell-based. In a few lines: (§1)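 Neutral red uptake viability test. NIH3T3 fibroblasts or primary human oral epithelial cells were exposed to compound at 0.1 to 120 μM. EC50 was derived, with SD below 5%.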

Series [5] in a line: Cytotoxicity against human Primary oral epithelial cells assessed as inhibition of cell growth measured after 24 hrs by neutral red uptake assay. The class given is toxicity, cell-based. In short, it runs like this:
as §1

Series [6] has as its system A549. As to the kind of experiment: Cytotoxicity against human A549 cells assessed as inhibition of cell growth measured after 48 hrs by MTT assay. The series is classed as functional, cell-based. Conditions: A549, 48 h.
Series [7] is described as follows: Mutagenicity in Salmonella typhimurium TA98 in absence of rat liver S9 fraction at 0.3 to 60 uM by AMES test. Conditions: salmonella enterica subsp. enterica serovar typhimurium, s9, 60 µM; dose 0.3-60 µM. The class given is toxicity.
Series [8] relates to SCC-4. As to the kind of experiment: Induction of autophagy in human SCC-4 cells assessed as decrease in UlK1 protein level at 10 uM in measured after 24 hrs by Immunoblotting analysis. The class given is functional, cell-based. In a few lines:
(§2)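 SCC4 cells under basal conditions were treated at 10 μM for 24 h. Autophagy-related proteins were immunoblotted, and densitometry was expressed as a ratio normalised to vehicle control.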
A general note: In western blotting, separated proteins are transferred to a membrane and probed.

Series [9] has as its system SCC-4. As to the kind of experiment: Induction of autophagy in human SCC-4 cells assessed as increase in UlK1 phosphorylation at 10 uM in measured after 24 hrs by Immunoblotting analysis. The class given is functional, cell-based. In short, it runs like this:
as §2

Series [10] relates to HL-60. As to the kind of experiment: Induction of autophagy in human HL-60 cells assessed as increase in LC3-II protein level at 10 uM measured up to 1 hr by Immunoblotting analysis. The series is classed as functional, cell-based.
Series [11] concerns HeLa. As to the kind of experiment: Induction of cell morphological changes in human HeLa cells at 10 uM measured after 3 hrs by LysoTracker Red staining based microscopic analysis. The series is classed as functional. In short, it runs like this: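 Living HeLa cells were treated at 10 μM, or with BafA1 at 300 nM, for 3 h, then incubated with 75 nM LysoTracker red. Cells were imaged by spinning disc microscopy at 37 °C, 5% CO2.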

Series [12] deals with HeLa. As to the kind of experiment: Induction of morphological changes in human HeLa cells assessed as cell rounding at 10 uM incubated for 3 hrs by phalloidin staining based laser scanning confocal microscopic analysis. The series is classed as functional. In short, it runs like this:
(§3)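 HeLa cells in growth medium were treated at 1 or 10 μM, with BafA1 300 nM as reference, for 3 h. Cells were fixed in 4% PFA, stained with anti-GM130 for the Golgi and AF647-phalloidin for actin, and imaged by laser scanning confocal microscopy.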

Series [13] has as its system HeLa. As to the kind of experiment: Induction of morphological changes in human HeLa cells assessed as effect on actin cytoskeleton at 10 uM incubated for 3 hrs by phalloidin staining based laser scanning confocal microscopic analysis. The class given is functional, cell-based. In short, it runs like this: as §3
Series [14] addresses Mitogen-activated protein kinase; ERK1/ERK2 (Homo sapiens) (UniProt P27361+P28482). As to the kind of experiment: Inhibition of ERK1/2 phosphorylation in human HL-60 cells at 10 uM measured after 2 hrs by Immunoblotting analysis. The series is classed as cell-based. In short, it runs like this: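 HL-60 cells were treated at 10 μM or with DMSO vehicle for 2 h. Phospho-NF-κB and phospho-Erk1/2 were immunoblotted and quantified by densitometry relative to β-tubulin. Data are mean ± SD (n = 2), analysed by one-way ANOVA.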

In series [15] the test system is HeLa. As to the kind of experiment: Cytotoxicity against human HeLa cells assessed as inhibition of cell growth measured after 48 hrs by MTT assay. The series is classed as functional, cell-based. In a few lines:
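MTT assay. Cells were exposed for 48 h to increasing concentrations of compound. Ovarian A2780 was paired with its P-gp-overexpressing A2780AD counterpart, and HeLa with HeLa β3, which overexpresses the tubulin β3 isotype. IC50 is the mean ± SD of three independent experiments.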
(In general: Tetrazolium assays rely on reduction of a dye to a coloured formazan, in cell work by metabolically active cells.)

Series [16] relates to Ca9-22. As to the kind of experiment: Induction of apoptosis in human Ca9-22 cells assessed as increase in apoptotic cells at 0.5 uM after 48 hrs by Annexin V-FITC/PI staining based flow cytometry method. The class given is functional, cell-based. In short, it runs like this:
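Ca9.22 or TR146 cells were seeded at 30×10^4 cells/mL and treated with 500 nM compound or 1% EtOH (v/v) vehicle for 48 h. Annexin V/PI staining was read by flow cytometry, gating 10,000 cells on vehicle-treated cells. Data are mean ± SEM (n = 3).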

For series [17], the system named is OE19. As to the kind of experiment: Cytotoxicity against human OE19 cells assessed as inhibition of cell growth measured after 72 hrs by MTT assay. Conditions: OE19, 72 h. The series is classed as functional, cell-based. In a few lines:
(§4)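 Oesophageal adenocarcinoma lines were exposed to at least 8 increasing concentrations for 72 h. Viability was measured by MTT. IC50 is the mean ± SD of at least three independent experiments.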

The nature of series [18]: Cytotoxicity against human MFD-1 cells assessed as inhibition of cell growth measured after 72 hrs by MTT assay. The class given is functional, cell-based. Particulars: MFD-1, 72 h. In a few lines: as §4
Series [19] is described as follows: Cytotoxicity against human SKGT4 cells assessed as inhibition of cell growth measured after 72 hrs by MTT assay. Conditions: SKGT4, 72 h. The series is classed as functional, cell-based. In short, it runs like this: as §4
A short description of series [20]: Ratio of IC50 for cytotoxicity against human HeLa cells overexpressing tubulin beta3 assessed as inhibition of cell growth measured after 48 hrs to IC50 for cytotoxicity against human HeLa cells assessed as inhibition of cell growth measured after 48 hrs. The series is classed as functional. In a few lines:
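MTT assay: cells exposed to increasing compound concentrations for 48 h. Lines were A2780 and its P-gp-overexpressing A2780AD counterpart, and HeLa and HeLa β3 (tubulin β3-overexpressing). IC50 is the mean ± SD of three independent experiments. R/S is the IC50 in the resistant line divided by that in the parental line.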

Series [21] concerns HeLa. As to the kind of experiment: Induction of morphological changes in human HeLa cells assessed as increase in actin stress fibres at 10 uM incubated for 3 hrs by phalloidin staining based laser scanning confocal microscopic analysis. The class given is functional, cell-based. In a few lines: as §3
The target of series [22] is Tubulin (Homo sapiens) (UniProt P68371+Q9H4B7+P0DPH7+P68366+Q13509+Q71U36+P04350+Q3ZCM7+P07437+P68363+Q9BQE3+Q6PEY2+Q13885+Q9BVA1+Q9BUF5). As to the kind of experiment: Binding affinity to tubulin (unknown origin) using podophyllotoxin by Competition assay. The series is classed as protein-complex assay. In short, it runs like this: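 Fluorescence competition: compound and tubulin at equal concentrations (0.1, 0.5 or 1 μM each) titrated with podophyllotoxin up to 10 μM; excitation 350 nm, emission read at 450 nm on plate reader; displacement judged as fluorescence decrease.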

Sequence of Mitogen-activated protein kinase; ERK1/ERK2 (Homo sapiens) (P27361 whole entry, looked up): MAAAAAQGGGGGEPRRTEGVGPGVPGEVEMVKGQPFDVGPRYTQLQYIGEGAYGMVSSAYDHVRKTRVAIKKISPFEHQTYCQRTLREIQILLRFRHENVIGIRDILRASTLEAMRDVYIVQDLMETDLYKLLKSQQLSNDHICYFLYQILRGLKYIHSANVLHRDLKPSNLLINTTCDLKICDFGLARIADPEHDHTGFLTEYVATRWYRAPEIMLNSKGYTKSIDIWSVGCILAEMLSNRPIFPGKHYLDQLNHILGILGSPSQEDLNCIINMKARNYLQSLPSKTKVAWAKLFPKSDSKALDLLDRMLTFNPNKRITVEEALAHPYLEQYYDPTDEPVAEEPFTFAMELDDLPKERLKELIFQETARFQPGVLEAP
Sequence of Mitogen-activated protein kinase; ERK1/ERK2 (Homo sapiens) (P28482 whole entry, looked up): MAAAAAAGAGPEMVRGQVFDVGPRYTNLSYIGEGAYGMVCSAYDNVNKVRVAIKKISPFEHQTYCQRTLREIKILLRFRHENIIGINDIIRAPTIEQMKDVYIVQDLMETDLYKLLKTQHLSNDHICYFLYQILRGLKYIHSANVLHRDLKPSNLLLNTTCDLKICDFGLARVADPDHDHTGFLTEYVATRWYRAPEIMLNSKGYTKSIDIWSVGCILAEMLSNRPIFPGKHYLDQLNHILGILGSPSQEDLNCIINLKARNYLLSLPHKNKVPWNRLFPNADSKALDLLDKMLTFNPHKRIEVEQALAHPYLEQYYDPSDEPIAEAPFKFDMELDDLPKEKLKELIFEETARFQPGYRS

In the case of `O=C(OC1=C(c2cccc3ncccc23)Oc2cc3ccccc3cc2-n2cccc21)C1CCNCC1`, the IC50 (as a rule, the midpoint of a concentration-inhibition curve) came to 850 nM in [1], 1680 nM in series [2] and 6150 nM in series [6]. The result in series [3], in series [8], in [9], in series [10], in series [11] and in [12] was Active. The result in series [13] was Active. The EC50 (commonly the concentration needed to bring the measured effect to its halfway point) in [4] amounted to 600 nM. Moreover, the EC50 at 24 h in series [5] was determined as 45000 nM. The Activity result in series [7] is reported as “Non-Toxic”. Besides, the inhibition result in series [14] is “Active”.

In the case of `CN1CCN(C(=O)OC2=C(c3cccc4ncccc34)Oc3cc4ccccc4cc3-n3cccc32)CC1`, the IC50 turned out to be 469 nM in [15]; 540 nM in series [1]; 3600 nM in series [2]; 730 nM in series [17]; 1210 nM in series [18]; 550 nM in series [19]. Further, in series [6], the IC50 was determined as 774 nM. For the same molecule, the outcome in [16], in series [8], in [9], in [10], in series [11] and in [21] was Active. For the same molecule, in series [22], the outcome was Active. Also, the EC50 in series [4] turned out to be 450 nM. The EC50 at 24 h in series [5] was found to be 45000 nM. The “Ratio IC50” value in series [20] stood at 0.71. In addition, the Activity result in series [7] is on record as “Non-Toxic”. The inhibition result in series [14] is “Active”.
